Test results reported in ChEMBL document CHEMBL1130029 (J Med Chem, 1997).
Values joined by “and” are separate entries in the source; they are usually repeats but may differ in a detail not shown here. Equal entries are not always repeated.

Legend:
Homo sapiens = species: Homo sapiens; experiment: In vitro hepatic microsomal metabolism in human; assay type: functional; conditions: Liver
Procedure, shortened: (§1)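 Microsomes from F344 rat, beagle dog, cynomolgus monkey or pooled human were incubated at 37 °C in a shaking bath. The oxidative arm used pH 7.4 Tris with NADPH and was run 3 h. The glucuronidation arm used pH 7.4 Tris-Brij with MgCl2 and UDPGA and was run 1 h. Compound was added from an acetone stock. Reactions were stopped with chilled acetonitrile, and unincubated controls were compared. Remaining parent was measured by HPLC.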

Monkey = experiment: In vitro hepatic microsomal metabolism in monkey; assay type: functional; conditions: Cercopithecidae, Liver; procedure, shortened: as §1
Rattus norvegicus [1] = species: Rattus norvegicus; experiment: In vitro hepatic microsomal metabolism in rat; assay type: functional; conditions: Liver; procedure, shortened: as §1
Mus musculus [2] = species: Mus musculus; experiment: In vitro hepatic microsomal metabolism in mouse; assay type: functional; conditions: Liver
[3] = Oral bioavailability in Rhesus monkey (dose 16 mg/kg); assay type: ADME, organism-based, Macaca mulatta; conditions: in vivo
Procedure, shortened: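 Two female and two male rhesus monkeys were dosed orally (16 mg/kg) and then iv (1 mg/kg) after a 2-week washout. Plasma was sampled from 1 min to 8 h, extracted liquid-liquid into benzene or cyclohexane, and quantified by reverse-phase HPLC (detection limit 10 ng/mL). AUC was calculated by the trapezoidal rule, and bioavailability = (AUCpo/dose)/(AUCiv/dose) × 100.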

Canis familiaris = species: Canis familiaris; experiment: In vitro hepatic microsomal metabolism in dog; assay type: functional; conditions: Canis lupus familiaris, Liver; procedure, shortened: as §1
Rhesus monkey [4] = experiment: In vivo plasma levels in Rhesus monkey was determined at a dose of 8 mg/kg administered orally; none detected; assay type: functional, organism-based; parameters: dose 8 mg/kg; conditions: Cercopithecidae
Rhesus monkey [5] = experiment: In vivo plasma levels in Rhesus monkey was determined at a dose of 8 mg/kg administered orally; assay type: functional, organism-based; parameters: dose 8 mg/kg; conditions: Cercopithecidae
Rattus norvegicus [6] = species: Rattus norvegicus; experiment: In vitro hepatic microsomal metabolism in rat.; assay type: functional; conditions: Liver; procedure, shortened: as §1
Mus musculus [7] = species: Mus musculus; experiment: In vitro Hepatic microsomal metabolism in mouse; assay type: functional; conditions: Liver
Human rhinovirus sp. [8] = experiment: Compound was tested for resistance (survivors(%)) by extended cycle replication assay conducted in 1 ug/mL Enviroxime.(3A amino acid substitution Glu 34 to Val).; assay type: functional
Procedure, shortened: (§2)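 Values are expressed relative to a no-drug control. Mutants of rhinovirus 14 were isolated, sequenced and assayed for resistance by earlier-reported procedures.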

Human rhinovirus sp. [9] = experiment: Compound was tested for resistance (survivors(%)) by extended cycle replication assay conducted in 1 ug/mL Enviroxime.(3A amino acid substitution Ile 77 to Val).; assay type: functional; procedure, shortened: as §2
Human rhinovirus sp. [10] = experiment: Compound was tested for resistance (survivors(%)) by extended cycle replication assay conducted in 1 ug/mL Enviroxime.(3A amino acid substitution Met 54 to Ile); assay type: functional; procedure, shortened: as §2
Human rhinovirus sp. [11] = experiment: Compound was tested for resistance (survivors(%)) by extended cycle replication assay conducted in 1 ug/mL Enviroxime.(3A amino acid substitution Gly 72 to Ser); assay type: functional; procedure, shortened: as §2
Human rhinovirus sp. [12] = experiment: Compound was tested for resistance (survivors(%)) by extended cycle replication assay conducted in 1 ug/mL Enviroxime. wild type; assay type: functional; procedure, shortened: as §2
Human rhinovirus sp. [13] = experiment: Compound was tested for resistance (survivors(%)) by extended cycle replication assay conducted in 1 ug/mL Enviroxime.(3A amino acid substitution Ile 42 to Val); assay type: functional; procedure, shortened: as §2
Human rhinovirus sp. [14] = experiment: Compound was tested for resistance (survivors(%)) by extended cycle replication assay conducted in 1 ug/mL Enviroxime.(3A amino acid substitution Glu 51 to Val); assay type: functional; procedure, shortened: as §2
Human rhinovirus sp. [15] = experiment: Compound was tested for resistance (survivors(%)) by extended cycle replication assay conducted in 1 ug/mL Enviroxime.(3A amino acid substitution Asp 28 to Tyr).; assay type: functional; procedure, shortened: as §2
Human rhinovirus sp. [16] = experiment: Compound was tested for resistance (survivors(%)) by extended cycle replication assay conducted in 1 ug/mL Enviroxime.(3A amino acid substitution Ile 32 to Val); assay type: functional; procedure, shortened: as §2
rhinovirus B14 [17] = experiment: % survivors was determined against mutants of human rhinovirus 14 by extended cycle replication assay in 1 ug/mL enviroxime; assay type: functional; procedure, shortened: as §2
rhinovirus B14 [18] = experiment: % survivors was determined against mutants of human rhinovirus 14 by extended cycle replication assay in 1 ug/mL enviroxime by different amino acid substitution by different amino acid substitution; assay type: functional; procedure, shortened: as §2
Human rhinovirus sp. [19] = experiment: (§3) % survivors was determined against mutants of human rhinovirus 14 by extended cycle replication assay in 1 ug/mL enviroxime by different amino acid substitution; assay type: functional; procedure, shortened: as §2
rhinovirus B14 [20] = experiment: as §3; assay type: functional; procedure, shortened: as §2

**Q.** For `C#C/C=C(\c1ccc(F)cc1)c1ccc2nc(N)n(S(=O)(=O)C(C)C)c2c1`, which Metabolism (Homo sapiens) is on record?
**A.** The Metabolism was 12%.

**Q.** What about the Metabolism (Monkey) of the same compound?
**A.** The Metabolism was 37%.

**Q.** What about the Metabolism (Rattus norvegicus [1]) of the same compound?
**A.** The Metabolism was 29%.

**Q.** And the Metabolism (Mus musculus [2])?
**A.** The Metabolism was 13%.

**Q.** What about the bioavailability [3] of the same compound?
**A.** The bioavailability was 23%.

**Q.** What about the Metabolism (Canis familiaris) of the same compound?
**A.** The Metabolism was 31%.

**Q.** Which Plasma concentration (Rhesus monkey [4]) does the source give for `C=C/C=C(\c1ccccc1)c1ccc2nc(N)n(S(=O)(=O)C(C)C)c2c1` here?
**A.** Its Plasma concentration is “none detected”.

**Q.** Which bioavailability [3] does the source give for `C#C/C=C(\c1ccc(SC)cc1)c1ccc2nc(N)n(S(=O)(=O)C(C)C)c2c1` here?
**A.** The bioavailability was 5%.

**Q.** For `C#C/C=C(\c1ccc([S+](C)[O-])cc1)c1ccc2nc(N)n(S(=O)(=O)C(C)C)c2c1` (configuration not stated), which bioavailability [3] is on record?
**A.** Its bioavailability is 3%.

**Q.** With `C#C/C=C(\c1ccccc1)c1ccc2nc(N)n(S(=O)(=O)C(C)C)c2c1` as the compound, how does the Plasma concentration (Rhesus monkey [5]) read?
**A.** Its Plasma concentration is 70 ng/mL.

**Q.** And the bioavailability [3]?
**A.** Its bioavailability is 9%.

**Q.** Which Metabolism (Homo sapiens) does the source give for `C/C=C(\c1ccccc1)c1ccc2nc(N)n(S(=O)(=O)C(C)C)c2c1` [ENVIRADENE] here?
**A.** The Metabolism was 73%.

**Q.** What about the Metabolism (Monkey) of the same compound?
**A.** The Metabolism was 88%.

**Q.** What about the Metabolism (Rattus norvegicus [6]) of the same compound?
**A.** Its Metabolism is 27%.

**Q.** What about the Plasma concentration (Rhesus monkey [5]) of the same compound?
**A.** The Plasma concentration was 14 ng/mL.

**Q.** And the Plasma concentration (Rhesus monkey [5]; tested as the 2H-labelled form)?
**A.** The Plasma concentration was 10 ng/mL.

**Q.** What about the Metabolism (Canis familiaris) of the same compound?
**A.** Its Metabolism is 40%.

**Q.** What about the Metabolism (Mus musculus [7]) of the same compound?
**A.** Its Metabolism is 36%.

**Q.** What does the source list for `C#C/C=C(\c1ccc(OC)cc1)c1ccc2nc(N)n(S(=O)(=O)C(C)C)c2c1`?
**A.** Survivors (Human rhinovirus sp. [8]): 5%; Survivors (Human rhinovirus sp. [9]): 2.2%; Survivors (Human rhinovirus sp. [10]): 3.5%; Survivors (Human rhinovirus sp. [11]): 6.8%; Survivors (Human rhinovirus sp. [12]): 0.05%; Survivors (Human rhinovirus sp. [13]): 5.6%; bioavailability [3]: 5%; Survivors (Human rhinovirus sp. [14]): 3.8%; Survivors (Human rhinovirus sp. [15]): 4.7%; Survivors (Human rhinovirus sp. [16]): 2.3%

**Q.** For `CC(C)S(=O)(=O)n1c(N)nc2ccc(/C(=N/O)c3ccccc3)cc21` [ENVIROXIME], which Metabolism (Homo sapiens) is on record?
**A.** Its Metabolism is 98%.

**Q.** What about the Survivors (Human rhinovirus sp. [8]) of the same compound?
**A.** The Survivors was 1.5%.

**Q.** And the Survivors (Human rhinovirus sp. [9])?
**A.** The Survivors was 0.7%.

**Q.** What about the Survivors (Human rhinovirus sp. [10]) of the same compound?
**A.** The Survivors was 1.9%.

**Q.** And the Survivors (rhinovirus B14 [17])?
**A.** Its Survivors is 0.6% and 2.1%.

**Q.** What about the Survivors (rhinovirus B14 [18]) of the same compound?
**A.** The Survivors was 1.5%.

**Q.** What about the Survivors (Human rhinovirus sp. [11]) of the same compound?
**A.** Its Survivors is 4.9%.

**Q.** What about the Metabolism (Monkey) of the same compound?
**A.** Its Metabolism is 80%.

**Q.** What about the Metabolism (Rattus norvegicus [1]) of the same compound?
**A.** Its Metabolism is 39%.

**Q.** And the Metabolism (Mus musculus [2])?
**A.** Its Metabolism is 24%.

**Q.** What about the Survivors (Human rhinovirus sp. [12]) of the same compound?
**A.** The Survivors was 0.07%.

**Q.** And the Survivors (Human rhinovirus sp. [13])?
**A.** The Survivors was 1.7%.

**Q.** What about the Metabolism (Canis familiaris) of the same compound?
**A.** The Metabolism was 37%.

**Q.** And the Survivors (Human rhinovirus sp. [14])?
**A.** The Survivors was 1.3%.

**Q.** What about the Survivors (Human rhinovirus sp. [15]) of the same compound?
**A.** Its Survivors is 2%.

**Q.** What about the Survivors (Human rhinovirus sp. [16]) of the same compound?
**A.** The Survivors was 0.7%.

**Q.** What about the Survivors (Human rhinovirus sp. [19]) of the same compound?
**A.** Its Survivors is 1.1% and 0.03%.

**Q.** And the Survivors (rhinovirus B14 [20])?
**A.** The Survivors was 5.5%.

**Q.** With `C#C/C=C(\c1ccc(OCC)cc1)c1ccc2nc(N)n(S(=O)(=O)C(C)C)c2c1` as the compound, how does the bioavailability [3] read?
**A.** The bioavailability was 4%.
